# System: Drosophila S3 cells
# Assay: qHTS of OA-induced lipid droplet storage in S3 cells
# Type: cell-based
# Details: Drosophila melanogaster
# Method in brief: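 Drosophila S3 cells in medium with 5% FCS receive library compounds at […] (46 μM to 3 nM, 1:5 steps). Droplets are induced with 400 μM oleic acid on fatty-acid-free BSA. After 18 h, cells are fixed and stained with BODIPY 493/503 (lipid) and CellTracker Red CMTPX (cell count), then read by 488 nm laser scanning. Lipid signal is normalised to cell number; dose-response curves are fitted.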
smiles,measurement,value
CCC/C=C/C/C=C/C=C/C=N/NN=O [TriacsinC],EC50,90 nM

# — publication PMC4919474 (EBioMedicine, 2016)
